Data published in ChEMBL document CHEMBL1123036, “Synthesis and antiallergic activities of 1,3-oxazolo[4,5-h]quinolines” (J Med Chem, 1985).

How the values were obtained:
[1] = test system: Rattus norvegicus; test: Percentage inhibition against passive cutaneous anaphylaxis after injecting 10 mg/kg perorally in rat; format: functional; conditions: route oral
Procedure, shortened: (§1)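 Rat passive cutaneous anaphylaxis: the read-out was inhibition of IgE-mediated cutaneous wheal formation after antigen challenge. Compounds were given by the route and dose stated on the line.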

[2] = test system: Rattus norvegicus; test: Percentage inhibition against passive cutaneous anaphylaxis after injecting 10 mg/kg intraperitoneally in rat; format: functional; conditions: route intraperitoneal; for inhibition in vivo at 10 mg/kg: Rattus norvegicus, ip; procedure, shortened: as §1
[3] = species on record: Rattus norvegicus; test: In vitro ability to inhibit antigen-induced release of histamine (AIR) from rat mast cells; format: functional, cell-based
Procedure, shortened: (§2)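 Rat peritoneal cells were collected by lavage and contained 5–10% mast cells. Histamine was measured by a radioenzymatic method instead of fluorometry, because some test agents fluoresce. Samples were incubated with [¹⁴C]methyl-S-adenosylmethionine and histamine-N-methyltransferase prepared from rat kidneys.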

[4] = test system: Rattus norvegicus; test: Ability to inhibit passive cutaneous anaphylaxis in rat, when compound was injected intraperitoneally.; format: functional; conditions: ip; procedure, shortened: as §1
[5] = species on record: Rattus norvegicus; test: (§3) In vitro ability to inhibit antigen-induced release of histamine (AIR) from rat peritoneal mast cells; format: functional, cell-based
Procedure, shortened: (§4)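 Peritoneal cells collected from rats by lavage, containing 5–10% mast cells. Antigen-induced histamine release was quantified radioenzymatically rather than fluorometrically: samples were incubated with [¹⁴C]methyl-S-adenosylmethionine and histamine-N-methyltransferase prepared from rat kidneys.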

[6] = species on record: Rattus norvegicus; test: Ability to inhibit passive cutaneous anaphylaxis in rat, when compound was injected perorally; format: functional; procedure, shortened: as §1
[7] = species on record: Rattus norvegicus; test: In vitro ability to inhibit antigen-induced release of histamine (AIR) from rat peritoneal mast cells.; format: functional; procedure, shortened: as §2
[8] = test system: Rattus norvegicus; test: Ability to inhibit passive cutaneous anaphylaxis in rat, when compound was injected intraperitoneally; format: functional; conditions: ip; procedure, shortened: as §1
[9] = test system: Rattus norvegicus; test: Percentage inhibition of 30 mg/kg compound against antigen-induced release of histamine (AIR) from rat mast cells; format: functional
[10] = species on record: Rattus norvegicus; test: as §3; format: functional; procedure, shortened: as §4
[11] = species on record: Rattus norvegicus; test: Percentage inhibition against passive cutaneous anaphylaxis in rat, when injected perorally; format: functional
Procedure, shortened: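 Rat passive cutaneous anaphylaxis, an IgE-mediated cutaneous wheal formation model; compounds given orally before antigen challenge; read-out is percent inhibition of wheal formation.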

[12] = species on record: Rattus norvegicus; test: In vitro ability to inhibit antigen-induced release of histamine (AIR) from rat mast cells; histamine release was assayed by a radioenzymatic method; format: functional, cell-based; procedure, shortened: as §2
[13] = test system: Rattus norvegicus; test: Ability to inhibit passive cutaneous anaphylaxis in rat, when […] injected perorally; format: functional; conditions: route oral; procedure, shortened: as §1
[14] = test system: Rattus norvegicus; test: Percentage inhibition against passive cutaneous anaphylaxis in rat, when injected intraperitoneally; format: functional; procedure, shortened: as §1
[15] = species on record: Rattus norvegicus; test: In vitro ability to inhibit antigen-induced release of histamine (AIR) from rat peritoneal mast cells; the compound was tested at a concentration of 50 uM.; format: functional, cell-based
[16] = test system: Rattus norvegicus; test: Percentage inhibition against passive cutaneous anaphylaxis after injecting 125 mg/kg perorally in rat; format: functional; conditions: route oral; procedure, shortened: as §1
[17] = test system: Rattus norvegicus; test: Percentage inhibition against passive cutaneous anaphylaxis after injecting 25 mg/kg perorally in rat; format: functional; conditions: route oral; procedure, shortened: as §1
[18] = species on record: Rattus norvegicus; test: Ability to inhibit anaphylactically induced release of histamine (AIR) from rat peritoneal mast cells; format: functional, cell-based; procedure, shortened: as §4
[19] = species on record: Rattus norvegicus; test: Ability to inhibit passive cutaneous anaphylaxis in rat, when compound was injected perorally.; format: functional; procedure, shortened: as §1

Compound `Clc1cc2ncoc2c2ncccc12` has an inhibition in vivo at 10 mg/kg [1] of 28%.

With `CCOC(=O)Cc1nc2cc(Cl)c3cccnc3c2o1` the inhibition in vivo at 10 mg/kg [2] was 9%.

`O=C([O-])c1cc(=O)c2c(OCC(O)COc3cccc4oc(C(=O)[O-])cc(=O)c34)cccc2o1.[Na+].[Na+]` [CROMOLYN SODIUM] showed an IC50 [3] of 3000 nM and an ED50 [4] of 6 mg/kg.

With `CCOC(=O)c1nc2cc(Cl)c3cccnc3c2o1` the IC50 [5] was 100 nM and the inhibition in vivo at 10 mg/kg [2] was 59%.

With `CC(=O)n1c(=O)oc2c3ncccc3ccc21` the ED50 [6] was 4 mg/kg, the Inhibition [7] was under 30% and the ED50 [8] was 10 mg/kg.

Work on `O=C(O)c1nc2cc(Cl)c3cccnc3c2o1` yielded an inhibition in vivo at 10 mg/kg [2] of 47%.

With `Cc1nc2cc(Cl)c3cccnc3c2o1` the IC50 [5] was 33000 nM and the inhibition in vivo at 10 mg/kg [1] was 15%.

Compound `Clc1cc2nc(-c3ccccc3)oc2c2ncccc12` has an inhibition in vivo at 10 mg/kg [1] of 3% and an inhibition in vivo at 30 mg/kg [9] of under 30%.

`O=C(/C=C/c1ccccc1)n1c(=O)oc2c3ncccc3c(Cl)cc21` gave an Inhibition [10] of 18% and an Inhibition [11] of 0%.

Compound `COC(=O)c1nc2cc(Cl)c3cccnc3c2o1` [QUAZOLAST] has an IC50 [12] of 300 nM, an inhibition in vivo at 10 mg/kg [2] of 100% and an ED50 [13] of 0.5 mg/kg. For the same compound, the ED50 [4] was 0.1 mg/kg.

With `CC(=O)n1c(=O)oc2c3ncccc3c(Cl)cc21` the Inhibition [11] was 15%.

With `COc1ccccc1C(=O)n1c(=O)oc2c3ncccc3c(Cl)cc21` the Inhibition [10] was 16% and the Inhibition [11] was 34%.

With `Clc1cc2nc(C(Cl)(Cl)Cl)oc2c2ncccc12` the IC50 [5] was 30 nM and the Inhibition [14] was 28%.

Compound `Oc1nc2cc(Cl)c3cccnc3c2o1` has a % inhibition [15] of 18% and an inhibition in vivo at 125 mg/kg [16] of 14%.

Compound `CCOC(=O)n1c(=O)oc2c3ncccc3c(Cl)cc21` has an Inhibition [11] of 43%.

With `O=C([O-])c1nc2cc(Cl)c3cccnc3c2o1.[Na+]` the IC50 [5] was 300 nM and the Inhibition [2] was 51%.

With `CN(C)C(=O)n1c(=O)oc2c3ncccc3c(Cl)cc21` the Inhibition [10] was 0%.

`Oc1nc2ccc3cccnc3c2o1` showed an inhibition in vivo at 25 mg/kg [17] of 0%.

`COc1ccccc1NC(=O)Oc1cccc2cccnc12` showed an IC50 [18] of 2000 nM.

`Cn1c(=O)oc2c3ncccc3c(Cl)cc21` showed an ED50 [19] of 102 mg/kg and an inhibition in vivo at 125 mg/kg [16] of 51%.
